Rows were chosen to be rich in hits. Some 1.9% of all compounds tested hit in one or more screens of this group.
DDE Tn7 FP inh: disrupts Tn7 cyclic peptide binding to fibrin D-Dimer-E complex; P02675; FP displacement of FITC-Tn7 peptide from fibrin DD(E); 0% = median of compound wells per plate; inhibition, % at 8.3 µM; actives 0.13% (n = 370,000);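 active = inhibition above the mean of compounds falling within the control limits plus 3 SD of them, cut at about 14% in these data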
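Assay system: human fibrin DD(E) protein / Input: 2 µM fibrin DD(E) / Benchmarks: high control of 10 µM Aha-Tn7 peptide / Measured by: fluorescence polarization of the labelled Tn7 tracer / Medium: Tris buffer with calcium and detergent, pH 7.8 / Timing: 10 min compound pre-incubation, 3 h probe incubation at room temperature / Repeats: one replicate per compound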
MBD2 DNA inh: MBD2-methylated oligo binding inhibition. Q9UBB5. TR-FRET, MBD2 binding to methylated oligonucleotide. actives 0.31% (n = 370,000). inhibition, % at 4.4 µM; in the data active = inhibition above about 13%
DDE Tn6 FP inh: disrupts Tn6 cyclic peptide binding to fibrin D-Dimer-E complex; actives 0.21% (n = 370,000); Fibrin DD(E) TRITC-Tn6 fluorescence polarization displacement; AID 720509; inhibition, % at 8.3 µM; P02675;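 active = inhibition above a per-campaign cutoff: mean of compounds within control limits plus 3 SD, cut at about 15% in these data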
TDP2 absorb: TDP2 (human) inhibition, absorbance primary screen; O95551; recombinant TDP2, T5PNP hydrolysis, p-nitrophenol absorbance 415 nm; inhibition, % at 12.8 µM; actives 0.34% (n = 370,000); AID 720702;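 active = inhibition above the mean of all tested compounds plus 3 SD, set per campaign, cut at about 25% in these data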
Target sequence (O95551 whole entry, looked up): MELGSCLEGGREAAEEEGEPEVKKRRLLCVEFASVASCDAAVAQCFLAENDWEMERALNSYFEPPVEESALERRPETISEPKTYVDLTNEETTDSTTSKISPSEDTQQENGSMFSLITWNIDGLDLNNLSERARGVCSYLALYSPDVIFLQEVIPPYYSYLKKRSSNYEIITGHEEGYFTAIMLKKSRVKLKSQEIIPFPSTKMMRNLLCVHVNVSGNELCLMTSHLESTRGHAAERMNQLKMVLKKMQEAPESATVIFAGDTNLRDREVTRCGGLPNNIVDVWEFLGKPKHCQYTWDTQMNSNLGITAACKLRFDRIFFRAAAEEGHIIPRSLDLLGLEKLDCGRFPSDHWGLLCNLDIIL
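Assay system: Recombinant human TDP2 | Quantity: 120 nM TDP2 per well | Incubation: 2 h at 37 °C | Signal: Epi absorbance | Evaluation: Percent inhibition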
LEDGF integ inh: blocks HIV-1 LEDGF/p75-dependent DNA integration | inhibition, % at 3.7 µM | TR-FRET IN-LEDGF/p75 DNA integration, Eu/Cy5 | actives 0.64% (n = 370,000) | AID 743269;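 active = inhibition above the screen-wide mean plus 3 SD, cut at about 13% in these data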;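 also: signal is the Cy5 over europium emission ratio at 671 and 618 nm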
UHRF1 binding: UHRF1 methyl-DNA binding inhibition. Q96T88. AID 687016. actives 0.75% (n = 370,000). inhibition, % at 4.4 µM. UHRF1 binding to methylated oligo, TR-FRET; in the data active = inhibition above about 21%;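 also: UHRF1 SRA domain binding a hemimethylated CpG hairpin DNA probe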
A number is an active result; – = inactive.

SMILES | DDE Tn7 FP inh | MBD2 DNA inh | DDE Tn6 FP inh | TDP2 absorb | LEDGF integ inh | UHRF1 binding
CCOC(=O)C1=C(COC(=O)[C@@H](NC(=O)c2cccc(C)c2)C(C)C)NC(=O)NC1C (some centres undefined) | – | – | – | – | – | 21
O=C(Nc1ccccc1C(=O)NCC1CC1)c1cccs1 | – | – | – | – | – | –
Cc1[nH][nH]c(=O)c1C(c1c(C)[nH][nH]c1=O)c1cn(Cc2cccc3ccccc23)c2ccccc12 | – | – | – | 60 | – | –
CCc1sc(C(=O)NCc2ccco2)cc1C | – | – | – | – | – | –
O=C(c1cc2nc(C3CC3)cc(C(F)F)n2n1)N1CCOCC1 | – | – | – | – | – | 20.9
CC(C)OC(=O)N(C)C[C@H]1OCc2cn(nn2)CCCC(=O)N([C@@H](C)CO)C[C@@H]1C | – | – | – | – | – | –
O=C(O)Cc1sc(N/N=C\c2ccccc2)nc1-c1ccccc1 | – | – | – | – | 25 | –
Cc1nnc(SCC2=C(C(=O)O)N3C(=O)C(NC(=O)Cn4cnnn4)C3SC2)s1 (centres undefined) | – | – | – | – | – | –
FC(F)(F)c1cc(Cl)c2nc(-c3ccco3)c(Cc3ccccc3C(F)(F)F)n2c1 | – | – | – | – | – | 21
O=C(NCC1COc2ccccc2O1)c1ccc(NC(=O)c2cccc(F)c2)cc1 (centres undefined) | – | – | – | – | – | –
CC(=O)C1=C(C)N(Cc2ccc(F)cc2)C(=S)NC1c1cccc(Br)c1 (centres undefined) | – | – | – | – | – | –
Cc1ccc(S(=O)(=O)N(C)C[C@@H]2OCCCC[C@H](C)Oc3ccc(NC(=O)Nc4ccc(F)cc4)cc3C(=O)N([C@H](C)CO)C[C@H]2C)cc1 | – | – | – | – | – | –
O=C(CCc1nc2ccccc2c(=O)[nH]1)Nc1cc(Cl)ccc1N1CCCC1 | – | – | – | – | – | 32
O=[N+]([O-])c1ccc2c(c1)CO[C@]21O[C@H](CCO)C[C@H](O)[C@H]1O | – | – | – | – | – | –
COc1ccc(NC(=O)c2ccc(NC(=O)CN(C)CC(=O)Nc3c(C)cccc3C)cc2)cc1 | – | – | – | – | – | 22
COCCNC(=O)C1CCC(=O)N(c2ccc(OC)cc2)C1c1ccc(OC)c(OC)c1 (centres undefined) | – | – | – | – | – | 23
O=[N+]([O-])c1cccc(COc2ccc(CN3CCCCC3)cc2)c1 | – | – | – | – | – | 21
Oc1ccc(/C=N/Nc2cc(N3CCCC3)nc(N3CCCC3)n2)cc1O | – | – | – | – | 33 | –
O=C(NCCO)c1ccc2nc(-c3ccco3)c(-c3ccco3)nc2c1 | – | – | – | 47 | 77 | 42
NS(=O)(=O)c1cccnc1Nc1c(Cl)cccc1Cl | – | – | – | – | – | 21
Cc1cc(NC(=O)CN(C)CCOc2ccccc2)ccc1Br | – | – | – | – | – | –
C#CCNC(=O)C[C@H]1C[C@@]2(C(=O)OC)C(=C[C@H](C3CCCC3)O[C@@H]2C)N(Cc2ccccc2)C1=O | – | – | – | – | – | –
O=C(COC(=O)c1cc(=O)[nH]c2ccccc12)NC1CCCC1 | – | – | – | – | – | 30
C#CCN1CC(N(C)CCO)CS1(=O)=O (centres undefined) | – | – | – | – | – | –
CC1(C)NC(=O)N(CCOCCOc2ccccc2-c2ccccc2)C1=O | – | – | – | – | – | 28
SMILES | DDE Tn7 FP inh | MBD2 DNA inh | DDE Tn6 FP inh | TDP2 absorb | LEDGF integ inh | UHRF1 binding
COC(=O)c1ccc2nc(-c3ccc(Cl)cc3)c(CC3CCCCC3)n2c1 | – | – | – | – | – | –
CCOc1ccc(NC(=O)N2CCC(C(=O)c3ccc(F)cc3)CC2)cc1 | – | – | – | – | – | 21
Cc1ccc(C2NC(=O)c3n[nH]c(C(C)C)c32)cc1 (centres undefined) | – | – | – | – | – | –
CC(=O)C1=C(C)N(Cc2ccc(Cl)cc2)C(=S)NC1c1ccc(Cl)cc1 (centres undefined) | – | – | – | – | – | –
COc1nc(-c2cccs2)cc(-c2ccc(C)cc2)c1C#N | – | – | – | – | – | 22
CC(C)(C)OC(=O)N1CCC[C@@H]1C(=O)NCc1ccccc1 | – | – | – | – | – | –
CSc1nnc(NC(=O)c2ccc3c(c2)OCO3)s1 | – | – | – | – | – | –
CCn1c(SCC(=O)NN=Cc2cc(OC)ccc2OC)nnc1-c1ccc(OC)cc1 | – | – | – | – | – | –
CCS(=O)(=O)NCC(c1cccnc1)N1CCN(c2ccc(OC)cc2)CC1 (centres undefined) | – | – | – | – | – | 22
CCCCS(=O)(=O)N1CCCc2nc(-c3ccccc3)ccc21 | – | – | – | – | – | –
CC1CCN(C(=O)c2ccc(S(=O)(=O)N3CCCC3)cc2)CC1 | – | – | – | – | – | 40.6
COCCSc1nnc(NC(=O)c2ccc3c(c2)OCO3)s1 | – | – | – | – | – | 69.1
O=C(OC1CC2CCC(C1)[N+]21CCCC1)C(O)(c1ccccc1)c1ccccc1 (centres undefined) | – | – | – | – | – | –
CC1CN(c2nc3ccccc3nc2SCC(=O)N2CCN(S(=O)(=O)c3ccc(F)cc3)CC2)CC(C)O1 (centres undefined) | – | – | – | – | – | –
COc1[nH]c(/N=C/c2ccccc2)c(C#N)c1C#N | – | – | 38 | – | – | –
c1ccc(CCNc2nc3ccccc3s2)cc1 | – | – | – | – | – | 21
CC(C)(C)Cc1c(-c2cccc(Cl)c2)nc2ccc(Cl)cn12 | – | – | – | – | – | 23
Cc1ccc(Cc2c(-c3ccc(C)cc3)nc3ccc(Br)cn23)cc1 | – | – | – | – | – | 22
CO[C@H]1CN(C)C(=O)c2cc(NC(=O)c3ccccc3)ccc2OC[C@H](C)NC[C@@H]1C | – | – | – | – | – | –
O=C(NCc1cccnc1)C(=O)Nc1ccc([N+](=O)[O-])cc1 | – | – | – | – | – | 21.9
Cc1cc(Cl)ccc1OCC(=O)OCC(=O)NCCNC(=O)COC(=O)COc1ccc(Cl)cc1C | – | – | – | – | 20 | –
Cc1ccc(S(=O)(=O)NCCNC(=O)C2CCCNC2=O)cc1 (centres undefined) | – | – | – | – | – | 21
N#Cc1c(SCC(=O)Nc2ccc(C(F)(F)F)cc2)sc2c(O)cc(=O)[nH]c12 | – | – | – | – | – | –
COc1ccc(OC)c(CN(CC(C)C)S(=O)(=O)c2ccccc2Br)c1 | – | – | – | – | – | –
COc1cccc(-c2ccc3c(c2)O[C@@H](CN(C)C(=O)C2CCOCC2)[C@H](C)CN([C@H](C)CO)S3(=O)=O)c1 | – | – | – | – | – | 22

From PubChem BioAssay
